Numbering of substitutions follows the chain as printed. Where “and” joins values, the source holds several entries; their conditions need not be identical. Equal entries are not always repeated. Calls of active or inactive are those of the source. The rule behind the calls is not given here.
Tests used:
[1] = tested on: T1, Vitamin D3 receptor (Homo sapiens), P11473 [R274L]; assay: Agonist activity at human full length VDR R274L mutant expressed in COS7 cells after 24 rs by luciferase reporter gene assay; format: cell-based; conditions: COS-7
T1 sequence (whole entry): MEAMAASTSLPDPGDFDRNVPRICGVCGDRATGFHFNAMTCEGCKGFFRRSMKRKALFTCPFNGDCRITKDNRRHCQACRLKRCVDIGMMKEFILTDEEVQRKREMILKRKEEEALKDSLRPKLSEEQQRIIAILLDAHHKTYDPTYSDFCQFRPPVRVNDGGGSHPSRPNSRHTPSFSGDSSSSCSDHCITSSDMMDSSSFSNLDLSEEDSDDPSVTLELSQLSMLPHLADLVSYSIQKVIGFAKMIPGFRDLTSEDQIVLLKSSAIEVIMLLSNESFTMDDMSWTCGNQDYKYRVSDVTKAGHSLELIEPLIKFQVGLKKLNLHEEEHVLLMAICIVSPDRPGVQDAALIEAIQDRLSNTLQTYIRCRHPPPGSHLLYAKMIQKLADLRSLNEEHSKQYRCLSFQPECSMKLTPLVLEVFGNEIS
How it was run: (§1)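 COS-7 cells grown in DMEM with 5% FCS, seeded at 2 × 10^4 per well. After 24 h, lipofected with mutant full-length hVDR expression plasmid, SPPx3-TK-Luc reporter (three mouse osteopontin VDRE copies) and sea pansy luciferase internal control. Medium changed after 4 h to 5% charcoal-treated FCS. Next day, ligand or ethanol vehicle added for 24 h. Lysate firefly luciferase normalized to the internal control. Triplicate.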

[2] = molecular target: T2, Vitamin D3 receptor (Homo sapiens) (UniProt P11473); assay: Agonist activity at human full length VDR W282R mutant expressed in COS7 cells after 24 rs by luciferase reporter gene assay; format: cell-based; conditions: COS-7; how it was run: as §1
T2 sequence (whole entry): T1 sequence (whole entry) with L274R

[3] = tested on: T1, Vitamin D3 receptor (Homo sapiens), P11473 [R274L]; assay: Transactivation of human full length VDR R274L mutant expressed in COS7 cells after 24 rs by luciferase reporter gene assay relative to 1,25(OH)2D3; format: cell-based; conditions: COS-7; how it was run: as §1
[4] = tested on: T3, Vitamin D3 receptor (Rattus norvegicus), P13053 [W282R]; conditions: 5 mM
T3 sequence (whole entry): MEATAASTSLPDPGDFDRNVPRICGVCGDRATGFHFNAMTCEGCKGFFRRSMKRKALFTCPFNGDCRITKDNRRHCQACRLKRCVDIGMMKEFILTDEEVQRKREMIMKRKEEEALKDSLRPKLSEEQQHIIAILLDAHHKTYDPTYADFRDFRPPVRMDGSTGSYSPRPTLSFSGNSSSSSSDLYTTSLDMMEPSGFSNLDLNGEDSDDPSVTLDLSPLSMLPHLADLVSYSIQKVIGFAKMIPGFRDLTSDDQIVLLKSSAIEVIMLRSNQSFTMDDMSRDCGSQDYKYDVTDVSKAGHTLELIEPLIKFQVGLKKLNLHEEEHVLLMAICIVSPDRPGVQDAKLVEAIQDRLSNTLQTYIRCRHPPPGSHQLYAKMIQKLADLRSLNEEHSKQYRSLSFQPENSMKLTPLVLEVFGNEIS

[5] = molecular target: T4, Vitamin D3 receptor (Rattus norvegicus) (UniProt P13053); conditions: 5 mM
T4 sequence (whole entry): T3 sequence (whole entry) with R282W

[6] = tested on: T5, Vitamin D3 receptor (Rattus norvegicus), P13053 [R270L]; conditions: 5 mM
T5 sequence (whole entry): T3 sequence (whole entry) with R270L, R282W

| SMILES | Activity [1] | Activity [2] | other results |
| --- | --- | --- | --- |
| C[C@H](CCCC(C)(C)O)[C@H]1CC[C@H]2/C(=C/C=C3/C[C@@H](O)[C@@](C)(O)[C@H](OCCO)C3)CCC[C@]12C | inactive |  |  |
| CCCC[C@@H]1CC[C@]2(C)[C@@H]([C@H](C)CCCC(C)(C)O)CC[C@H]2/C1=C/C=C1C[C@@H](O)C[C@H](O)C1 |  | inactive |  |
| C[C@H](CCCC(C)(C)O)[C@H]1CC[C@H]2/C(=C/C=C3/C[C@@H](O)[C@@](C)(O)[C@H](OCCCO)C3)CCC[C@]12C | inactive |  |  |
| CCC(O)(CC)CS[C@@H](C)C1=CC[C@H]2/C(=C/C=C3C[C@@H](O)C(=CCO)[C@H](O)C3)CCC[C@]12C |  |  | fold change (FC) [3]: 130 and 46 |
| C[C@H](CCCC(C)(C)O)[C@H]1CC[C@H]2/C(=C/C=C3C[C@@H](O)C(=CCO)[C@H](O)C3)[C@H](CCCO)CC[C@]12C |  | inactive |  |
| C[C@H](CCCC(C)(C)O)[C@H]1CC[C@H]2/C(=C/C=C3/C[C@@H](O)[C@@](C)(O)[C@H](OCCCCO)C3)CCC[C@]12C | inactive |  |  |
| C=C1/C(=C\C=C2/CCC[C@]3(C)[C@@H]([C@H](C)CCCC(C)(C)O)CC[C@@H]23)C[C@@H](O)C[C@@H]1O |  |  | ΔTm [4]: 0.1 °C; ΔTm [5]: 8.4 °C; ΔTm [6]: 2.5 °C |
| C=CC[C@@H]1CC[C@]2(C)[C@@H]([C@H](C)CCCC(C)(C)O)CC[C@H]2/C1=C/C=C1C[C@@H](O)C(=CCO)[C@H](O)C1 |  | inactive |  |
| C[C@H](CCCC(C)(C)O)[C@H]1CC[C@H]2/C(=C/C=C3/C[C@@H](O)C[C@H](OCCCCO)C3)CCC[C@]12C | Active |  |  |
| C[C@H](CCCC(C)(C)O)[C@H]1CC[C@H]2/C(=C/C=C3/C[C@@H](O)C[C@H](OCCO)C3)CCC[C@]12C | Active |  |  |

— ChEMBL document CHEMBL2424653, “Crystal structures of hereditary vitamin D-resistant rickets-associated vitamin D receptor mutants R270L and W282R bound to 1,25-dihydroxyvitamin D3 and synthetic ligands” (J Med Chem, 2013)
